Data on 13 compounds can be found in PMC11094776 (Protein Science : A Publication of the Protein Society, 2024).

Non-standard residues stand in square brackets, D forms with d. Residues, ends and D or L forms follow the SMILES beside them. No end group written: not given here. *: point of attachment. FITC = O=C1OC2(c3ccc(O)cc3Oc3cc(O)ccc32)c2ccc(NC(=S)*)cc21; βAla = NCCC(=O)O

Assay [1] concerns the target AF4 (761–770 aa) derived fluorescent labeled peptide (UniProt P51825). In words: fluorescence polarisation. (In general: Fluorescence polarisation rises when a labelled molecule tumbles more slowly, as on binding a larger partner.)
In assay [2] the target is DOT1L (879–888 aa) derived fluorescent labeled peptide. In words: fluorescence polarisation.
The target of assay [3] is T1, MBP‐AAA‐AF9 AHD (Homo sapiens, UniProt P42568).
T1 sequence (P42568 500-568): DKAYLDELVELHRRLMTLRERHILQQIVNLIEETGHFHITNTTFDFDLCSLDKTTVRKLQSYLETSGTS
The experiment in a line: Fluorescence polarization direct binding, MBP-AAA-AF9 AHD.

The target of assay [4] is MBP‐AAAA‐AF9 AHD Q336C/K501C (Homo sapiens, UniProt P42568, Q361C). In words: Fluorescence polarization direct binding, MBP-AAAA-AF9 AHD Q336C/K501C. The method in brief: (§1)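 Fusion protein expressed at 18°C in Rosetta (DE3) cells in TB medium. Cells were lysed by sonication in 50 mM Tris 7.4, 150 mM NaCl, 10% glycerol, 20 mM imidazole, 3 mM TCEP. Protein was captured on Ni-NTA, eluted with a 50–250 mM imidazole gradient, TEV-treated overnight (1:100 w/w), then run on Superdex 200 SEC. Stored at −80°C in 25 mM Tris 7.4, 150 mM NaCl, 1 mM TCEP.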

Assay [5] has as its target T2, MBP‐RITK‐AF9 AHD (Homo sapiens, UniProt P42568).
T2 sequence (P42568 500-568): T1 sequence (P42568 500-568)
The experiment in a line: Fluorescence polarization direct binding, MBP-RITK-AF9 AHD. The method in brief: as §1

For assay [6], the target named is MBP‐AAA‐AF9 AHD Q336C/A502C (Homo sapiens, UniProt P42568, A502C/Q361C). In words: Fluorescence polarization direct binding, MBP-AAA-AF9 AHD Q336C/A502C. Put shortly:
as §1

Assay [7] deals with T3, MBP‐AAAA‐AF9 AHD (Homo sapiens, UniProt P42568).
T3 sequence (P42568 500-568): T1 sequence (P42568 500-568)
In words: Fluorescence polarization direct binding, MBP-AAAA-AF9 AHD.

Assay [8] has as its target T4, MBP‐GS‐AF9 AHD (Homo sapiens, UniProt P42568).
T4 sequence (P42568 500-568): T1 sequence (P42568 500-568)
The experiment in a line: Fluorescence polarization direct binding, MBP-GS-AF9 AHD. Put shortly: as §1

For assay [9], the system named is AF9 AHD. The settings on record: cited from earlier work; for interaction sites within the DOT1L sequence: ref Kuntimaddi et al., 2015.
The test system of assay [10] is ENL AHD. Conditions: ref Kabra & Bushweller, 2022; cited from earlier work.

A word on the Kd: it is the concentration at which binding is half-saturated. A lower Kd goes with tighter binding. With “MBP‐RITK‐AF9 AHD (from UniProt P42568 500-568) (domain or fragment)”, the Kd turned out to be 1.31 nM in [1] and 7.86 nM in assay [2].

For `CC[C@H](C)[C@H](NC(=O)[C@H](CO)NC(=O)[C@@H](NC(=O)[C@@H]1CCCN1C(=O)[C@H](CC(C)C)NC(=O)CCNC(=O)CCNC(=O)[C@H](CCCCNC(=S)Nc1ccc2c(c1)C(=O)OC21c2ccc(O)cc2Oc2cc(O)ccc21)NC(C)=O)C(C)C)C(=O)N1CCC[C@H]1C(=O)N[C@@H](CC(C)C)C(=O)N[C@@H](C)C(=O)N[C@@H](CO)C(=O)N[C@H](C(N)=O)C(C)C` [DOT1L (879–888 aa)] (Ac-K(FITC)[βAla][βAla]LPVSIPLASV-NH2), the Kd in [3] worked out at 8.79 ± 0.41 nM; in assay [4], 10.7 ± 2.84 nM; in assay [5], 7.86 ± 0.76 nM; in [6], 20.9 ± 2.59 nM; in assay [7] it was 15.6 ± 1.93 nM; in assay [8], 17.9 ± 3.49 nM.

In the case of “MBP‐AAAA‐AF9 AHD Q336C/K501C (from UniProt P42568 500-568) (domain or fragment)”, the Kd in assay [1] is 1.26 nM; in assay [2], 10.7 nM.

Regarding “MBP‐AAA‐AF9 AHD (from UniProt P42568 500-568) (domain or fragment)”, the Kd in assay [2] was found to be 8.79 nM.

Regarding LPVSIPLASV [LPVSIPLASV (879–888)], the “interaction sites within the DOT1L sequence” value in assay [9] was “interaction sites”.

For the compound LELQISIVEL [LELQISIVEL (638–647)], the “interaction sites within the DOT1L sequence” value in assay [9] is listed as “interaction sites”.

As to “MBP‐AAA‐AF9 AHD Q336C/A502C (from UniProt P42568 500-568) (domain or fragment)”, the Kd in assay [2] was determined as 20.9 nM.

Turning to `CC[C@H](C)[C@H](NC(=O)[C@H](CCCCN)NC(=O)[C@@H](NC(=O)[C@H](CCSC)NC(=O)[C@H](CC(C)C)NC(=O)CCNC(=O)CCNC(=O)[C@H](CCCCNC(=S)Nc1ccc2c(c1)C(=O)OC21c2ccc(O)cc2Oc2cc(O)ccc21)NC(C)=O)C(C)C)C(=O)N[C@H](C(=O)N[C@@H](CC(C)C)C(=O)N[C@@H](CC(=O)O)C(=O)N[C@@H](CC(C)C)C(=O)N[C@@H](CC(C)C)C(N)=O)[C@@H](C)O` [AF4 (761–770 aa)] (Ac-K(FITC)[βAla][βAla]LMVKITLDLL-NH2), the Kd in assay [4] is 1.26 ± 0.11 nM; in assay [5], 1.31 ± 0.05 nM; in [6] it was 3.49 ± 0.18 nM; in assay [8] it was 3.7 ± 0.94 nM.

“MBP‐GS‐AF9 AHD (from UniProt P42568 500-568) (domain or fragment)”: in assay [2], the Kd was determined as 17.9 nM.

On to “AF4 peptide: AF4 peptide of prior reports (LMVKITLDLL; also: fluorescent label, dye and position not given here)”, for which, in [9] (prior reports, ref Kabra & Bushweller, 2022, Shen et al., 2013), the “affinity for AF9 AHD relative to DOT1L peptide” value is recorded as “higher affinity”.

Regarding “BCOR peptide (1176–1228): longer BCOR peptide (1176–1228) (TNSSSNHLEDPHYSELTNLKVCIELTGLHPKKQRHLLHLRERWEQQVSAADGK; UniProt Q6W2J9 1176-1228, looked up, fragment)”, the “binding affinity compared with short peptide (1176–1207)” value in assay [10] is listed as “higher binding affinity”; in assay [9] (AF9 AHD, ref Kabra & Bushweller, 2022), “higher binding affinity”.

As to LPISIPLSTV [LPISIPLSTV (865–874)], in assay [9] (mapped 10-amino acid DOT1L peptide, ref Grigsby et al., 2021, Shen et al., 2013), the “binding site for the AHD” value is given as “binding site for the AHD”.

“MBP‐AAAA‐AF9 AHD (from UniProt P42568 500-568) (domain or fragment)” returned a Kd in [2] of 15.6 nM.
